Measurements as given in ChEMBL document CHEMBL1137111, “Application of multi-component reactions to antimalarial drug discovery. Part 1: Parallel synthesis and antiplasmodial activity of new 4-aminoquinoline Ugi adducts” (Bioorg Med Chem Lett, 2004).

Tests used:
Type in all cases: functional, organism-based
[1] = test system: Plasmodium falciparum; assay: Antimalarial activity against chloroquine-resistant Plasmodium falciparum K1
[2] = test system: Plasmodium falciparum; assay: Antimalarial activity against chloroquine-resistant Plasmodium falciparum W2
In short: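 W2 parasites in RPMI-1640 with 10% human serum, synchronized with 5% D-sorbitol. From ring stage, exposed 48 h to a concentration series added from DMSO stocks (≤0.1% DMSO; controls 0.1% DMSO). Fixed 48 h in 1% formaldehyde/PBS pH 7.4 at room temperature, stained with 1 nM YOYO-1, and parasitemia read by flow cytometry. IC50 from % control parasitemia by nonlinear regression, duplicate experiments.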

[3] = test system: Plasmodium falciparum; assay: Antimalarial activity against chloroquine-sensitive Plasmodium falciparum D10

Structure (SMILES) | IC50 [1] [nM] | IC50 [2] [nM] | IC50 [3] [nM]
CC(C)(C)NC(=O)CN(CCNc1ccnc2cc(Cl)ccc12)C(=O)c1ccncc1 | 1100 | 990 | 1060
CC(C)(C)NC(=O)CN(CCCNc1ccnc2cc(Cl)ccc12)C(=O)c1cnccn1 | 2290 | 1650 | 1370
O=C(CN(CCNc1ccnc2cc(Cl)ccc12)C(=O)c1cnccn1)NC1CCCCC1 | 1350 | > 10000 | 790
O=C(CN(CCCNc1ccnc2cc(Cl)ccc12)C(=O)c1ccncc1)NC1CCCCC1 | 70 | 1560 | 230
CC(C)(C)NC(=O)CN(CCNc1ccnc2cc(Cl)ccc12)C(=O)c1cnccn1 | 1130 | 1190 | 710
CC(C)(C)NC(=O)CN(CCCNc1ccnc2cc(Cl)ccc12)C(=O)c1ccncc1 | 18200 | 3800 | > 20000
O=C(CN(CCCNc1ccnc2cc(Cl)ccc12)C(=O)c1cnccn1)NC1CCCCC1 | 520 | 870 | 240
O=C(CN(CCNc1ccnc2cc(Cl)ccc12)C(=O)c1ccncc1)NC1CCCCC1 | 530 | 610 | 540
O=C(CN(CCCNc1ccnc2cc(Cl)ccc12)C(=O)c1ccc(O)cc1O)NC1CCCCC1 | 3820 | 5930 | 1670
